Structures are written as SMILES. Counter-ions that a name gives are not always drawn.

From ChEMBL document CHEMBL1152630, “Synthesis and evaluation of benzo[b]thiophene derivatives as inhibitors of alkaline phosphatases” (Bioorg Med Chem, 2009) come the findings set out here.

For experiment [1], the target named is Intestinal-type alkaline phosphatase (Bos taurus) (UniProt P19111). In words: Inhibition of bovine intestinal alkaline phosphatase assessed as residual enzyme activity at 0.1 mM in presence of 1% DMSO at pH 10.4 at 37 degC relative to untreated control. An outline of the steps: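 Screening in 25 mM piperazine, 25 mM glycylglycine, 5 mM MgCl2, 5 µM ZnCl2, pH 10.4, 37 °C. BIAP (0.1–0.3 µg/mL) preincubated 10 min with 0.1 mM compound (final DMSO 1% v/v), no substrate. Reaction started with 0.05 mM pNPP; read at 420 nm (ε 18.6 cm⁻¹ mM⁻¹). Activity given relative to inhibitor-free control; sample-to-sample error 5%.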

The species named for experiment [2] is Sus scrofa. As to the kind of experiment: Inhibition of porcine kidney tissue non-specific alkaline phosphatase assessed as residual enzyme activity at 0.4 mM in presence of 1% DMSO at pH 10.4 at 37 degC relative to untreated control.
Experiment [3] is filed under the species Sus scrofa. As to the kind of experiment: Inhibition of porcine kidney tissue non-specific alkaline phosphatase assessed as residual enzyme activity at 0.4 mM in presence of 4% DMSO at pH 10.4 at 37 degC relative to untreated control.
Experiment [4] can be described thus: Inhibition of porcine kidney tissue non-specific alkaline phosphatase at pH 7.8 at 37 degC. Also on record: species or system Sus scrofa.

Intestinal-type alkaline phosphatase (Bos taurus), sequence (P19111 20-506 limits assumed): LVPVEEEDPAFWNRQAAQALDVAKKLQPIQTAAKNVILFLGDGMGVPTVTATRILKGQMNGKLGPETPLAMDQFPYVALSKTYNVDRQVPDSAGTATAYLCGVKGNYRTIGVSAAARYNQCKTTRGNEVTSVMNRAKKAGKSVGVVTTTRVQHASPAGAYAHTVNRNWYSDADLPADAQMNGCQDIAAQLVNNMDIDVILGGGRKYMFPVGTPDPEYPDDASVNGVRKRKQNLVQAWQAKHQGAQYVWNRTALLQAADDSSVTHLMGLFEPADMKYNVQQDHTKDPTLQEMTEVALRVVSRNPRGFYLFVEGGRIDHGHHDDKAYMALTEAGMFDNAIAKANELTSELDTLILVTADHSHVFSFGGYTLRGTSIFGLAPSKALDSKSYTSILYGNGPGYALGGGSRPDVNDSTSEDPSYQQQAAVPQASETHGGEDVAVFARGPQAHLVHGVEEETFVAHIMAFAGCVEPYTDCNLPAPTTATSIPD

Consider `FC(F)c1c(-c2cccnc2)sc2ccccc12`, for which the Activity in experiment [1] stood at 103%; in the experiment filed under Sus scrofa [2], 79%.

In the case of `c1ccc([C@H]2CN3CCSC3=N2)cc1` [LEVAMISOLE HYDROCHLORIDE], the Activity was 99% in experiment [1] and 10% in the experiment filed under Sus scrofa [3]. Besides, the affinity in experiment [4], expressed as Ki, was 93 µM.

With `N#Cc1ccc(Oc2c(-c3ccccc3C#N)sc3ccccc23)cc1`, the Activity turned out to be 82% in experiment [1] and 97% in the experiment listed under Sus scrofa [3].

On to `[O-][s+]1cc(Oc2ccccc2)c2ccccc21` (configuration not stated), for which the Activity was 102% in experiment [1] and 104% in the experiment listed under Sus scrofa [3].

As to `CC(C)(C)c1ccc(Oc2csc3ccccc23)cc1`, the Activity was found to be 113% in experiment [1] and 100% in the experiment listed under Sus scrofa [3].

Regarding `COc1c(-c2cccnc2)sc2ccccc12`, the figures for the Activity (in experiment [1]; in the experiment filed under Sus scrofa [3]) were 112% and 44%, respectively.

Consider `C1=CN2CC(c3csc4ccccc34)N=C2S1` (configuration not stated), for which the Activity in experiment [1] amounted to 99%; in the experiment filed under Sus scrofa [3], 11%. The molecule further registered an inhibitory constant (Ki) in experiment [4] of 85 µM.

Turning to `NCc1c(-c2ccccc2)sc2ccccc12`, the Activity turned out to be 148% in experiment [1] and 76% in the experiment listed under Sus scrofa [3].

For `N#Cc1ccccc1-c1sc2ccccc2c1Oc1ccccc1`, the Activity in experiment [1] worked out at 110%; in the experiment listed under Sus scrofa [3] it was 91%.

For `COc1csc2ccccc12`, the results for the Activity (in experiment [1]; in the experiment filed under Sus scrofa [3]) were 90% and 93%, respectively.

With `COc1ccccc1C(=O)c1c(-c2ccccc2[N+](=O)[O-])sc2ccccc12`, the Activity in experiment [1] turned out to be 92%; in the experiment filed under Sus scrofa [3], 98%.

As for `N#Cc1ccc(-c2sc3ccccc3c2C=O)cc1`, the Activity in experiment [1] was 92%; in the experiment listed under Sus scrofa [3], 105%.

Take `COc1ccc(-c2sc3ccccc3c2C(=O)c2ccccc2OC)c([N+](=O)[O-])c1`: the Activity stood at 117% in experiment [1] and 111% in the experiment filed under Sus scrofa [3].

`Cc1ccccc1-c1sc2ccccc2c1C#N`: the Activity in experiment [1] was determined as 5%; in the experiment listed under Sus scrofa [3], 85%.

For the molecule `N#Cc1c(-c2ccc3ccccc3c2)sc2ccccc12`, the Activity in experiment [1] stood at 18%; in the experiment listed under Sus scrofa [3], 99%.

On to `COc1ccc(-c2sc3ccccc3c2CN)c(N)c1`, for which the Activity (in experiment [1]; in the experiment listed under Sus scrofa [3]) was 103% throughout.

In the case of `COc1c(-c2ccccn2)sc2ccccc12`, the Activity is 99% in experiment [1] and 90% in the experiment filed under Sus scrofa [3].

Take `O=Cc1c(-c2cccnc2)sc2ccccc12`: the values for the Activity (in experiment [1]; in the experiment filed under Sus scrofa [3]) were 119% and 93%, respectively.

In the case of `O=C(c1ccccc1)c1csc2ccccc12`, the Activity amounted to 43% in experiment [1] and 80% in the experiment filed under Sus scrofa [3].

As for `c1ccc(Oc2csc3ccccc23)cc1`, the Activity stood at 104% in experiment [1] and 89% in the experiment listed under Sus scrofa [3].

`O=[N+]([O-])c1ccccc1-c1cc2ccccc2s1`: the values for the Activity (in experiment [1]; in the experiment listed under Sus scrofa [3]) were 121% and 86%, respectively.

As for `[O-][s+]1cc(N2CCOCC2)c2ccccc21` (configuration not stated), the Activity in experiment [1] was 97%; in the experiment filed under Sus scrofa [3] it was 111%.

For `COc1cc(Oc2c[s+]([O-])c3ccccc23)cc(OC)c1OC` (configuration not stated), the Activity amounted to 127% in experiment [1] and 101% in the experiment filed under Sus scrofa [3].

On to `O=[N+]([O-])c1cc(Cl)ccc1-c1cc2ccccc2s1`, for which the Activity was determined as 107% in experiment [1] and 93% in the experiment listed under Sus scrofa [3].

In the case of `COc1ccc(Oc2c(-c3ccccc3C#N)sc3ccccc23)c(OC)c1OC`, the Activity is 121% in experiment [1] and 106% in the experiment filed under Sus scrofa [3].

On to `c1ccc2c(C3CN4CCSC4=N3)csc2c1` (configuration not stated), for which the values for the Activity (in experiment [1]; in the experiment listed under Sus scrofa [3]) were 100% and 19%, respectively. The inhibition constant (Ki) in experiment [4] came out at 135 µM.

Consider `c1ccc(-c2cc3ccccc3s2)nc1`, for which the Activity in experiment [1] came to 119%; in the experiment listed under Sus scrofa [3] it was 94%.

Turning to `N#Cc1ccccc1-c1sc2ccccc2c1C(=O)c1ccccc1`, the Activity in experiment [1] is 91%; in the experiment listed under Sus scrofa [3], 92%.

As for `N#Cc1ccccc1-c1sc2ccccc2c1N1CCCCC1`, the Activity in experiment [1] was 99%; in the experiment listed under Sus scrofa [3], 100%.

As for `COc1ccc(-c2sc3ccccc3c2Oc2ccccc2)cc1`, the Activity was 105% in experiment [1] and 94% in the experiment listed under Sus scrofa [3].

On to `NCc1c(-c2cccnc2)sc2ccccc12`, for which the Activity stood at 105% in experiment [1] and 111% in the experiment listed under Sus scrofa [3].

On to `FC(F)(F)COc1cc2ccccc2s1`, for which the Activity in experiment [1] was 116%; in the experiment listed under Sus scrofa [3], 100%.

As to `O=Cc1c(-c2ccc(C(F)(F)F)cc2)sc2ccccc12`, the Activity in experiment [1] is 30%; in the experiment listed under Sus scrofa [3], 80%.

Regarding `COc1c(-c2cnc3ccccc3c2)sc2ccccc12`, the Activity in experiment [1] was found to be 64%; in the experiment filed under Sus scrofa [3], 86%.

Turning to `COc1ccc(Oc2c(-c3ccccc3C#N)sc3ccccc23)cc1`, the Activity was 106% in experiment [1] and 98% in the experiment listed under Sus scrofa [3].

For `FC(F)c1c(-c2ccccc2)sc2ccccc12`, the figures for the Activity (in experiment [1]; in the experiment filed under Sus scrofa [3]) were 94% and 90%, respectively.

In the case of `COc1c(-c2ccccc2C)sc2ccccc12`, the Activity came to 73% in experiment [1] and 96% in the experiment listed under Sus scrofa [3].

Consider `[O-][s+]1cc(Oc2ccc(Cl)cc2)c2ccccc21` (configuration not stated), for which the values for the Activity (in experiment [1]; in the experiment filed under Sus scrofa [3]) were 122% and 103%, respectively.

As to `NCc1ccc(Oc2csc3ccccc23)cc1`, the Activity was 105% in experiment [1] and 83% in the experiment listed under Sus scrofa [3].

Take `COc1ccc(C(=O)c2c(-c3ccccc3[N+](=O)[O-])sc3ccccc23)cc1`: the Activity in experiment [1] was determined as 107%; in the experiment listed under Sus scrofa [3], 101%.

In the case of `O=[N+]([O-])c1ccccc1-c1sc2ccccc2c1-c1ccccc1[N+](=O)[O-]`, the results for the Activity (in experiment [1]; in the experiment filed under Sus scrofa [3]) were 108% and 88%, respectively.

Take `N#Cc1ccccc1-c1sc2ccccc2c1Oc1ccc(F)cc1`: the values for the Activity (in experiment [1]; in the experiment filed under Sus scrofa [3]) were 66% and 85%, respectively.

Regarding `COc1ccc(C(=O)c2c(-c3ccc(OC)cc3[N+](=O)[O-])sc3ccccc23)cc1`, the Activity worked out at 95% in experiment [1] and 100% in the experiment filed under Sus scrofa [3].

Take `O=Cc1c(-c2cccc(Cl)c2)sc2ccccc12`: the Activity in experiment [1] came out at 62%; in the experiment listed under Sus scrofa [3], 95%.

Consider `N#Cc1ccccc1-c1sc2ccccc2c1N1CCOCC1`, for which the Activity in experiment [1] was 107%; in the experiment listed under Sus scrofa [3] it was 93%.

For `N#Cc1ccccc1-c1sc2ccccc2c1C=O`, the Activity in experiment [1] came out at 110%; in the experiment filed under Sus scrofa [3], 79%.

Turning to `N#Cc1ccc(Oc2csc3ccccc23)cc1`, the Activity was determined as 87% in experiment [1] and 85% in the experiment listed under Sus scrofa [3].

In the case of `c1ccc(-c2sc3ccccc3c2N2CCCCC2)cc1`, the values for the Activity (in experiment [1]; in the experiment listed under Sus scrofa [3]) were 99% and 81%, respectively.

`Ic1cc2ccccc2s1`: the Activity worked out at 41% in experiment [1] and 54% in the experiment listed under Sus scrofa [3].

In the case of `Oc1ccccc1N1CCN(c2csc3ccccc23)CC1`, the Activity was 49% in experiment [1] and 109% in the experiment listed under Sus scrofa [3].

For `O=Cc1c(-c2ccccc2)sc2ccccc12`, the Activity in experiment [1] worked out at 41%; in the experiment filed under Sus scrofa [3], 77%.

In the case of `Fc1ccc(Oc2csc3ccccc23)cc1`, the Activity in experiment [1] is 104%; in the experiment filed under Sus scrofa [3], 78%.

The term Ki denotes a measure of affinity in units of concentration, obtained from inhibition or displacement.
